# Source: ChEMBL document CHEMBL3627607, “A Novel Pyrazolopyridine with in Vivo Activity in Plasmodium berghei- and Plasmodium falciparum-Infected Mouse Models from Structure-Activity Relationship Studies around the Core of Recently Identified Antimalarial Imidazopyridazines” (J Med Chem, 2015)
# How the values were obtained:
# Plasmodium falciparum [1] = experiment: Antiplasmodial activity against drug sensitive Plasmodium falciparum NF54 infected in human erythrocytes after 48 hrs by [3H]-hypoxanthine incorporation assay; assay type: functional, organism-based
# [2] = Drug level in mouse blood at 50 mg/kg, po after 4 hrs; assay type: ADME, organism-based; conditions: read-out: Drug uptake
# Summary of the method: (§1)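 Snapshot whole-blood levels of parent and its sulfone metabolite at 1, 4 and 24 h after the first 50 mg/kg oral dose. Samples came from the P. berghei-infected efficacy mice, dosed in HPMC suspension vehicle.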
# [3] = Metabolic stability of the compound in mouse liver microsomes assessed as compound remaining at 0.1 uM after 30 mins by LC-MS/MS analysis; assay type: ADME; conditions: 0.5 h
# Plasmodium berghei [4] = experiment: Antiplasmodial activity against Plasmodium berghei ANKA expressing GFP infected in mouse assessed as means survival days at 50 mg/kg, po qd for 4 days; assay type: functional
# Summary of the method: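 Mice (n = 3) infected with GFP-transfected P. berghei ANKA. Compounds dissolved or suspended in HPMC vehicle (0.5% w/v hydroxypropylmethylcellulose, 0.5% v/v benzyl alcohol, 0.4% v/v Tween 80, 0.9% w/v NaCl in water). Dosed orally 4, 24, 48 and 72 h after infection. Parasitemia read by flow cytometry (detection limit 0.1%). Survival recorded as mean survival time in days.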
# Liver microsome [5] = experiment: Metabolic stability of the compound in rat liver microsomes assessed as compound remaining at 0.1 uM after 30 mins by LC-MS/MS analysis; assay type: ADME; conditions: 0.5 h
# Plasmodium falciparum [6] = experiment: Antiplasmodial activity against multidrug resistant Plasmodium falciparum K1 infected in human erythrocytes after 48 hrs by [3H]-hypoxanthine incorporation assay; assay type: functional, organism-based
# Plasmodium berghei [7] = experiment: Antiplasmodial activity against Plasmodium berghei ANKA expressing GFP infected in mouse assessed as reduction of parasitemia level at 50 mg/kg, po qd for 4 days measured on day 4 post last dose by flow cytometric analysis relative to control; assay type: functional; parameters: scale not given: the % may be the effect or the level left
# Summary of the method: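 Mice (n = 3) infected with GFP-transfected P. berghei ANKA. Test agents were suspended in HPMC vehicle (0.5% w/v hydroxypropylmethylcellulose, 0.5% v/v benzyl alcohol, 0.4% v/v Tween 80, 0.9% w/v NaCl in water). Dosed orally at 4, 24, 48 and 72 h post-infection. Parasitemia read by flow cytometry on day 4 (96 h), detection limit 0.1%. Activity = control-minus-treated mean % parasitemia, relative to control.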
# Plasmodium berghei [8] = experiment: Antiplasmodial activity against sporozoite stage of Plasmodium berghei expressing luciferase infected in human HepG2-A16-CD81EGFP cells preincubated with cells for 18 hrs followed by protozoal infection measured after 48 hrs by bioluminescence assay; assay type: functional, organism-based
# Summary of the method: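 HepG2 cells were pretreated 18 h with compound, then infected with freshly dissected luciferase-expressing P. berghei sporozoites. After a further 48 h with compound, viability of exoerythrocytic forms and of HepG2 host cells was read by bioluminescence.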
# [9] = Half life in rat at 20 mg/kg, po; assay type: ADME, organism-based; conditions: in vivo
# [10] = Plasma clearance in rat at 5 mg/kg, iv; assay type: ADME, organism-based
# [11] = Oral bioavailability in rat at 20 mg/kg; assay type: ADME, organism-based; conditions: in vivo
# [12] = Half life in rat at 5 mg/kg, iv; assay type: ADME, organism-based; conditions: in vivo
# [13] = Drug level in mouse blood at 50 mg/kg, po after 1 hr; assay type: ADME, organism-based; conditions: read-out: Drug uptake; summary of the method: as §1
# [14] = Volume of distribution in rat at 5 mg/kg, iv; assay type: ADME, organism-based; conditions: in vivo
# Liver microsome [15] = experiment: Metabolic stability of the compound in human liver microsomes assessed as compound remaining at 0.1 uM after 30 mins by LC-MS/MS analysis; assay type: ADME; conditions: 0.5 h
# [16] = (§2) Drug level in mouse blood at 50 mg/kg, po after 24 hrs; assay type: ADME, organism-based; conditions: blood, read-out: Drug uptake; summary of the method: as §1
# [17] = Tmax in Plasmodium falciparum 3D7 infected in non-myelodepleted NOD-SCID IL2Rgammanull mouse engrafted with human erythrocytes at 0.1 mg/kg, po; assay type: ADME, organism-based; conditions: in vivo
# Summary of the method: (§3)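 Engrafted NSG (scid IL2Rgc null) mice infected with P. falciparum were given one oral dose per day for four days. Blood was sampled to measure parent and its sulfone metabolite.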
# [18] = Tmax in Plasmodium falciparum 3D7 infected in non-myelodepleted NOD-SCID IL2Rgammanull mouse engrafted with human erythrocytes at 10 mg/kg, po; assay type: ADME, organism-based; conditions: in vivo
# Summary of the method: (§4)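 Humanized NSG mice infected with P. falciparum received one oral dose per day for 4 consecutive days. Blood was sampled for exposure, with levels of both parent and its main active metabolite measured. Tmax was taken from the blood concentration–time profile after oral dosing.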
# [19] = AUC (0 to 23 hrs) in Plasmodium falciparum 3D7 infected in non-myelodepleted NOD-SCID IL2Rgammanull mouse engrafted with human erythrocytes at 30 mg/kg, po; assay type: ADME, organism-based; parameters: dose 30 mg/kg, time < 23 hr, route oral; conditions: in vivo; summary of the method: as §3
# Blood [20] = experiment: Drug level in rat blood treated with 5-(3-(Cyclopropylsulfonyl)phenyl)-3-(4-(methylsulfinyl)-phenyl)pyrazolo[1,5-a]pyridine at 20 mg/kg, po and 5 mg/kg, iv by LC-MS/MS analysis; assay type: ADME, organism-based; conditions: in vivo
# Summary of the method: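 Metabolites identified by LC-ESI-MS/MS in blood samples from the rat PK study (oral and intravenous dosing).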
# [21] = Oral bioavailability in rat at 10 mg/kg; assay type: ADME, organism-based; conditions: in vivo
# [22] = Tmax in Plasmodium falciparum 3D7 infected in non-myelodepleted NOD-SCID IL2Rgammanull mouse engrafted with human erythrocytes at 30 mg/kg, po; assay type: ADME, organism-based; conditions: in vivo; summary of the method: as §4
# [23] = AUC (0 to 8 hrs) in Plasmodium falciparum 3D7 infected in non-myelodepleted NOD-SCID IL2Rgammanull mouse engrafted with human erythrocytes at 0.1 mg/kg, po; assay type: ADME, organism-based; parameters: time < 8 hr, dose 0.1 mg/kg, route oral; conditions: in vivo; summary of the method: as §3
# [24] = AUC (0 to 23 hrs) in Plasmodium falciparum 3D7 infected in non-myelodepleted NOD-SCID IL2Rgammanull mouse engrafted with human erythrocytes at 1.5 mg/kg, po; assay type: ADME, organism-based; parameters: time < 23 hr, dose 1.5 mg/kg, route oral; conditions: in vivo; summary of the method: as §3
# [25] = Half life in rat at 3 mg/kg, iv; assay type: ADME, organism-based; conditions: in vivo
# [26] = AUC (0 to 23 hrs) in Plasmodium falciparum 3D7 infected in non-myelodepleted NOD-SCID IL2Rgammanull mouse engrafted with human erythrocytes at 0.5 mg/kg, po; assay type: ADME, organism-based; parameters: time < 23 hr, dose 0.5 mg/kg, route oral; conditions: in vivo; summary of the method: as §3
# [27] = Cmax in Plasmodium falciparum 3D7 infected in non-myelodepleted NOD-SCID IL2Rgammanull mouse engrafted with human erythrocytes at 0.1 mg/kg, po; assay type: ADME, organism-based; parameters: dose 0.1 mg/kg, route oral; conditions: in vivo; summary of the method: as §3
# [28] = AUC (0 to 23 hrs) in Plasmodium falciparum 3D7 infected in non-myelodepleted NOD-SCID IL2Rgammanull mouse engrafted with human erythrocytes at 10 mg/kg, po; assay type: ADME, organism-based; parameters: dose 10 mg/kg, time < 23 hr, route oral; conditions: in vivo; summary of the method: as §3
# [29] = Plasma clearance in rat at 3 mg/kg, iv; assay type: ADME, organism-based
# [30] = Half life in rat at 10 mg/kg, po; assay type: ADME, organism-based; conditions: in vivo
# [31] = Cmax in Plasmodium falciparum 3D7 infected in non-myelodepleted NOD-SCID IL2Rgammanull mouse engrafted with human erythrocytes at 30 mg/kg, po; assay type: ADME, organism-based; parameters: dose 30 mg/kg, route oral; conditions: in vivo; summary of the method: as §3
# Liver microsome [32] = experiment: Drug level in rat liver microsomes treated with 5-(3-(Cyclopropylsulfonyl)phenyl)-3-(4-(methylsulfinyl)-phenyl)pyrazolo[1,5-a]pyridine at 10 uM after 1 hr by LC-MS/MS analysis; assay type: ADME
# Summary of the method: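 Metabolites identified by LC-ESI-MS/MS after in vitro incubation with rat liver microsomes.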
# [33] = Tmax in Plasmodium falciparum 3D7 infected in non-myelodepleted NOD-SCID IL2Rgammanull mouse engrafted with human erythrocytes at 1.5 mg/kg, po; assay type: ADME, organism-based; conditions: in vivo; summary of the method: as §4
# [34] = Tmax in Plasmodium falciparum 3D7 infected in non-myelodepleted NOD-SCID IL2Rgammanull mouse engrafted with human erythrocytes at 0.5 mg/kg, po; assay type: ADME, organism-based; conditions: in vivo; summary of the method: as §4
# [35] = Volume of distribution in rat at 3 mg/kg, iv; assay type: ADME, organism-based; conditions: in vivo
# Blood [36] = experiment: as §2; assay type: ADME, organism-based; conditions: in vivo, 24 h, BLD = below limit of detection; summary of the method: as §1
# [37] = Cmax in Plasmodium falciparum 3D7 infected in non-myelodepleted NOD-SCID IL2Rgammanull mouse engrafted with human erythrocytes at 0.5 mg/kg, po; assay type: ADME, organism-based; parameters: dose 0.5 mg/kg, route oral; conditions: in vivo; summary of the method: as §3
# [38] = Cmax in Plasmodium falciparum 3D7 infected in non-myelodepleted NOD-SCID IL2Rgammanull mouse engrafted with human erythrocytes at 1.5 mg/kg, po; assay type: ADME, organism-based; parameters: dose 1.5 mg/kg, route oral; conditions: in vivo; summary of the method: as §3
# [39] = Cmax in Plasmodium falciparum 3D7 infected in non-myelodepleted NOD-SCID IL2Rgammanull mouse engrafted with human erythrocytes at 10 mg/kg, po; assay type: ADME, organism-based; parameters: dose 10 mg/kg, route oral; conditions: in vivo; summary of the method: as §3
# [40] = Selectivity index, ratio of IC50 for African green monkey VERO cells to IC50 for multidrug resistant Plasmodium falciparum K1; assay type: toxicity, cell-based; conditions: read-out: Ratio IC50
# [41] = Selectivity index, ratio of IC50 for African green monkey VERO cells to IC50 for Plasmodium falciparum NF54; assay type: toxicity, cell-based; conditions: read-out: Ratio IC50
# [42] = Oral bioavailability in rat at 15 mg/kg; assay type: ADME, organism-based; conditions: in vivo
# [43] = molecular target: Voltage-gated inwardly rectifying potassium channel KCNH2 (Homo sapiens, UniProt Q12809); experiment: Inhibition of human ERG potassium channel by ionworks patch-clamp electrophysiology assay
# Sequence of Voltage-gated inwardly rectifying potassium channel KCNH2 (Q12809 whole entry): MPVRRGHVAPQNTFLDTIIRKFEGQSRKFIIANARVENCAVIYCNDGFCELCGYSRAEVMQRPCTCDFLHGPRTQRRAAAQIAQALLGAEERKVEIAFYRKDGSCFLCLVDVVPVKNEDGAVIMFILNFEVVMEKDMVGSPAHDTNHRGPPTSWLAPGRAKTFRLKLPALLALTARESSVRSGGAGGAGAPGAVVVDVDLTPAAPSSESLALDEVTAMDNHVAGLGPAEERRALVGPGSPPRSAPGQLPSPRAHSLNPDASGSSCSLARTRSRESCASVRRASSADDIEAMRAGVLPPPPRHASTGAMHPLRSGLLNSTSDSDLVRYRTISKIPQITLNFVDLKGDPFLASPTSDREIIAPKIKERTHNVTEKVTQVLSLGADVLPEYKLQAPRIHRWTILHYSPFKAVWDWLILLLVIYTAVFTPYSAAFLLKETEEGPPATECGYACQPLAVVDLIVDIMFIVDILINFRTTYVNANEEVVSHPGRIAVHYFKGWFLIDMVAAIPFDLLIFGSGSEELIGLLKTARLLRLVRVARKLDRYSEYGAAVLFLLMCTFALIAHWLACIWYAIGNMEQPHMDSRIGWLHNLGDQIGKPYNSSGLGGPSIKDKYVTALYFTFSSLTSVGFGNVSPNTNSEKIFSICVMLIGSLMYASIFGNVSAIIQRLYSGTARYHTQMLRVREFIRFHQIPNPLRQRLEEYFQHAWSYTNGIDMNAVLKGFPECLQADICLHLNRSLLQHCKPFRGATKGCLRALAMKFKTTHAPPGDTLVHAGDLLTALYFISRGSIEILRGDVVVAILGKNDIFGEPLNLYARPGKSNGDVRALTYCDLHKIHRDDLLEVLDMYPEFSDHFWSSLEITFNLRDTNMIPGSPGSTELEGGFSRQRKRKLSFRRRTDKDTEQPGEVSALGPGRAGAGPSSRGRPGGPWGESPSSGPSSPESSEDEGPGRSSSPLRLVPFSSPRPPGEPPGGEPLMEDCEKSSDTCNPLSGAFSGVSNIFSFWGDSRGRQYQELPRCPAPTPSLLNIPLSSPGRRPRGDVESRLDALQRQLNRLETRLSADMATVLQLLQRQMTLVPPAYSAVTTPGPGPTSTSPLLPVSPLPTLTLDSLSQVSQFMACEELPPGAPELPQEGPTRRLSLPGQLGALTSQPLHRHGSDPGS
# [44] = Selectivity index, ratio of IC50 for CHO cells to IC50 for Plasmodium falciparum NF54; assay type: toxicity, cell-based; conditions: hamster, read-out: Ratio IC50
# [45] = Half life in rat at 15 mg/kg, po; assay type: ADME, organism-based; conditions: in vivo
# [46] = Selectivity index, ratio of IC50 for CHO cells to IC50 for multidrug resistant Plasmodium falciparum K1; assay type: toxicity, cell-based; conditions: hamster, read-out: Ratio IC50
smiles,measurement,setting,value
CS(=O)(=O)c1ccc(-c2cnn3ccc(-c4cccc(S(=O)(=O)C5CC5)c4)nc23)cc1,IC50,Plasmodium falciparum [1],0.42 nM
same,concentration at 4 h,[2],145 nM
same,Stability,[3],Stable
same,MSD,Plasmodium berghei [4],7 days
same,Stability,Liver microsome [5],Stable
same,IC50,Plasmodium falciparum [6],0.37 nM
same,Activity,Plasmodium berghei [7],86%
same,IC50,Plasmodium berghei [8],0.61 nM
same,half-life,[9],7.8 h
same,clearance,[10],1.1 mL/min/kg
same,bioavailability,[11],1%
same,half-life,[12],2.8 h
same,concentration at 1 h,[13],169 nM
same,Vd,[14],0.3 L/kg
same,Stability,Liver microsome [15],Stable
same,concentration at 24 h,[16],< 10 nM
CS(=O)(=O)c1ccc(-c2cnn3ccc(-c4cccc(S(=O)(=O)C5CC5)c4)cc23)cc1,Tmax,[17],2 h
same,IC50,Plasmodium falciparum [1],2.7 nM
same,Tmax,[18],4 h
same,concentration at 4 h,[2],1060 nM
same,Stability,[3],Stable
same,AUC(0-t) at 23 h,[19],78300 ng·h/mL
same,MSD,Plasmodium berghei [4],7 days
same,Drug metabolism,Blood [20],metabolite_detected
same,bioavailability,[21],61%
same,Tmax,[22],8 h
same,AUC(0-t) at 8 h,[23],139 ng·h/mL
same,Stability,Liver microsome [5],Stable
same,AUC(0-t) at 23 h,[24],3200 ng·h/mL
same,half-life,[25],2.7 h
same,AUC(0-t) at 23 h,[26],1010 ng·h/mL
same,IC50,Plasmodium falciparum [6],2.4 nM
same,Cmax,[27],25 ng/mL
same,AUC(0-t) at 23 h,[28],24800 ng·h/mL
same,clearance,[29],3.5 mL/min/kg
same,half-life,[30],5.7 h
same,Activity,Plasmodium berghei [7],71%
same,IC50,Plasmodium berghei [8],20 nM
same,concentration at 1 h,[13],697 nM
same,Cmax,[31],7430 ng/mL
same,Drug metabolism,Liver microsome [32],metabolite_detected
same,Tmax,[33],2 h
same,Stability,Liver microsome [15],Stable
same,Tmax,[34],2 h
same,Vd,[35],0.8 L/kg
same,Drug uptake,Blood [36],BLD
same,Cmax,[37],106 ng/mL
same,Cmax,[38],467 ng/mL
same,Cmax,[39],2600 ng/mL
CS(=O)(=O)c1ccc(-c2cnn3ccc(-c4cccc(S(C)(=O)=O)c4)cc23)cc1,selectivity ratio,[40],> 1000
same,IC50,Plasmodium falciparum [1],8 nM
same,concentration at 4 h,[2],486 nM
same,selectivity ratio,[41],> 1000
same,Stability,[3],Stable
same,MSD,Plasmodium berghei [4],4 days
same,bioavailability,[42],1%
same,Stability,Liver microsome [5],Stable
same,IC50,[43],> 33000 nM
same,selectivity ratio,[44],> 1000
same,Activity,Plasmodium berghei [7],60%
same,IC50,Plasmodium berghei [8],6.6 nM
same,half-life,[45],2.6 h
same,selectivity ratio,[46],> 1000
same,clearance,[10],13.9 mL/min/kg
same,half-life,[12],4.1 h
same,concentration at 1 h,[13],7600 nM
same,Vd,[14],4.8 L/kg
same,Stability,Liver microsome [15],Stable
same,concentration at 24 h,[16],290 nM
